From PubChem
KCNQ1 block: inhibitors of human KCNQ1 potassium channel; CHO-K1 KCNQ1, FluxOR thallium flux fluorescence; stronger effect = higher value; B-score at 10 µM; AID 2642; hit rate 1.3% among 310,000; P51787;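 active = compounds whose thallium flux B-score, printed positive for inhibition, exceeds three library SD while starting fluorescence stays within three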;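 note: channel opened by potassium depolarization with thallium stimulus after 20 min compound exposure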
KCNK3 block: human KCNK3 channel inhibition, primary screen; O14649; CHO-KCNK3 thallium flux, FluxOR fluorescence; stronger effect = lower value; B-score at 10 µM; hit rate 0.84% among 340,000;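 active = B-score under library mean minus 4 SD, starting fluorescence ratio at most library mean plus 5 SD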;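 note: more negative B-score means stronger inhibition of thallium flux through KCNK3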
Target sequence (O14649 whole entry, looked up): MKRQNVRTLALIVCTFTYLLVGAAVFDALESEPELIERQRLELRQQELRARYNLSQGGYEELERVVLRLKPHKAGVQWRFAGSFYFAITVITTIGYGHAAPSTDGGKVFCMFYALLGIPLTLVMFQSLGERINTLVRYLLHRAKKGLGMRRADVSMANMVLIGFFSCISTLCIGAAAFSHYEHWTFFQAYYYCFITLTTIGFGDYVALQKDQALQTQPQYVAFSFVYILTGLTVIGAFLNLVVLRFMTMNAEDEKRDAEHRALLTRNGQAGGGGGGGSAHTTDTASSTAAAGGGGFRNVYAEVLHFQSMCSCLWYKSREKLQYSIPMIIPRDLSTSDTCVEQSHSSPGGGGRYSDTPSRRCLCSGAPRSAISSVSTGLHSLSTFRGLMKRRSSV
hERG protect: shields human hERG channel from block by proarrhythmic agents; Q12809; CHO-hERG, FluxOR thallium flux, dofetilide IC70 present; activation (rescue from dofetilide block), less the hit threshold, % at 10 µM; hit rate 0.51% among 310,000;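 active = activation above the mean of controls blocked by dofetilide plus 5 SD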;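 note: thallium influx through hERG after potassium depolarization seen as dye fluorescence rise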
KCNQ1 pot: potentiators or activators of human KCNQ1 potassium channel. P51787. CHO-K1 KCNQ1, thallium flux FluxOR fluorescence; stronger effect = higher value. B-score at 10 µM. hit rate 0.35% among 310,000. AID 2648;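 active = fluorescence ratio B-score, a plate-corrected score, at least three library SD, with initial intensity B-score within 5 SD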
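System: Stable KCNQ1 CHO-K1 line | Incubation: 90 min dye loading and 20 min compound exposure, both at room temperature | Measure: Ratio B score | Medium: Assay buffer for compound exposure, DMSO matched across wells | Compound dosing: Single-concentration screen | Probe or stimulus: K+/Tl+ depolarizing stimulus | Measured by: Kinetic FluxOR fluorescence, 10 s baseline plus 110 s post-stimulus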
KCNK9 block: inhibitors of human KCNK9 two-pore domain potassium channel; Q9NPC2; HEK293 KCNK9, FluxOR thallium flux fluorescence; stronger effect = lower value; B-score at 10 µM; hit rate 1.2% among 310,000;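 active = ratio B-score over 3 SD below the library mean, with starting fluorescence within 5 SD of its mean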;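 note: negative B-score means less thallium flux so channel inhibition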
Each line names hits and unclear results; the compound was inactive in the other large screens. Most compounds without a hit are left out; they make up all but 3.1% or so of the library.

OCCNc1ncnc2c1c(-c1ccccc1)c(-c1ccccc1)n2Cc1ccco1	none
CC(C)(C)C(=O)CC(=O)Nc1ccc(Cl)c(N)c1	hERG protect 4.9
O=C(NNC(=S)NCc1ccccc1)c1ccccc1OC(F)F	none
CCCCOC(=O)c1ccc(NC(=S)NC(=O)c2c(Cl)cnn2C)cc1	hERG protect 15, KCNQ1 pot 8
CCn1c(=O)c2cc(C(=O)N(C)c3cc(C)ccc3OC)sc2c2ccccc21	KCNK9 block -15
CCc1nc(SCC(=O)N2c3ccccc3CC2C)c2c(C)c(C)sc2n1 (stereo unspecified)	KCNQ1 block 6
CC(C)c1nc2c(s1)CCc1onc(-c3cccc([N+](=O)[O-])c3)c1-2	KCNK9 block -6.7
C=CCC1(CC=C)CCCN1C(=O)c1cc(COc2ccccc2SC)on1	KCNQ1 block 7
COc1ccc(C2c3cc4c(cc3OC(N3CCOCC3)C2C)OCO4)c(OC)c1 (stereo unspecified)	none (no result: KCNQ1 block, hERG protect, KCNQ1 pot, KCNK9 block)
COc1ccc(C(=O)c2cnc3cc4c(cc3c2C)OCO4)cc1	KCNK9 block -6.9
Cc1cccc(NC(=O)c2ccc(N3CCCCC3)c([N+](=O)[O-])c2)n1	none
COc1ccccc1-n1cnc2c(c1=O)c1nc3ccccc3nc1n2-c1ccc(C)cc1	none
O=S(=O)(Nc1cccc(-n2cnnn2)c1)c1ccccc1	none
O=[N+]([O-])c1ccc(/C([O-])=C(/C(=S)NCc2ccco2)[n+]2ccccc2)cc1	KCNQ1 pot 8
C=CCn1c(SCC(=O)N2c3ccccc3Sc3ccccc32)nnc1-c1ccco1	none
CC1(C)CC(=O)C2=C(C1)NC1=C(C(=O)c3ccccc31)C2c1cc([N+](=O)[O-])ccc1O (stereo unspecified)	KCNQ1 block 6
COc1ccc(CNCCc2ccccc2)cc1OCC(N)=O	none
CCC1CCc2sc(C(=O)NCC(c3ccc(OC)cc3)N3CCOCC3)cc2C1 (stereo unspecified)	none (no result: KCNQ1 block, hERG protect, KCNQ1 pot, KCNK9 block)
CC(C)c1ccc(C2C3=C(CC(C)(C)CC3=O)NC3=C2C(=O)c2ccccc23)cc1 (stereo unspecified)	KCNQ1 block 11
CC(C)C1Cc2c(sc3[nH]c(=S)n(Cc4ccccc4)c(=O)c23)CO1 (stereo unspecified)	hERG protect 8.8, KCNQ1 pot 26
O=C(Cn1ncn2nc(-c3ccccc3)cc2c1=O)NCc1ccccn1	none
Cc1ccc2oc(C(=O)Nc3cc(C)on3)c(C)c2c1	none (no result: KCNQ1 block, hERG protect, KCNQ1 pot, KCNK9 block)
C/C(=N\OC(=O)NC(C)C)c1sc(-c2ccccc2)nc1C	none
COc1ccc(Nc2oc(COc3ccccc3F)nc2C#N)cc1	KCNK9 block -8
COC(=O)C(Cc1c[nH]c2ccccc12)NC(=O)C(C)C (stereo unspecified)	none
COc1ccc(/C=C/c2ccc3c(Br)ccc(O)c3n2)cc1	none
O=C(O)COc1ccccc1/C=N/NC(=O)c1cccc(S(=O)(=O)N2CCOCC2)c1	hERG protect 5.4
COc1ccc(Cl)cc1NC(=S)NCCSc1ccc(C)cc1	KCNK9 block -8.1
OC(CNCC(c1ccco1)N1CCCCC1)c1ccccc1 (stereo unspecified)	hERG protect 5.9
N#CC1=C(N)NC(SCC(=O)c2ccc(Cl)cc2)=C(C#N)C12CCCC2	KCNQ1 block 7
CCOc1cccc(C(=O)Nc2ccc3[nH]ncc3c2)c1	hERG protect 4.9
c1cncc(-c2nn[nH]n2)c1	hERG protect 7.5
CS(=O)(=O)N(CC(=O)N1CCCCCC1)c1cc(Cl)ccc1Cl	none
CC(=O)c1c(N2CCN(Cc3ccccc3)CC2)[nH]c(-c2ccccc2)nc1=S	KCNQ1 pot 23
Cc1ccc(C(=O)N2CC(=O)NC(=O)C2)cc1	hERG protect 5.3
Cc1nn(C(=O)CNC(=O)c2ccccc2)c(C)c1C	hERG protect 8.0
c1ccc(C[C@H]2CN=C(Nc3ccccc3)N2CC2CCCCCC2)cc1	none (no result: KCNQ1 block, hERG protect, KCNQ1 pot, KCNK9 block)
OCC(O)C1OC(c2ccco2)OC(CO)C1O (stereo unspecified)	none (no result: KCNQ1 block, hERG protect, KCNQ1 pot, KCNK9 block)
C/C(Cl)=C\Cn1c(O)c(N=NC(N)=S)c2ccccc21	hERG protect 15
COc1cccc(/C=N/n2c(SC)nnc2-c2ccccc2)c1O	KCNQ1 pot 15
COc1ccc(-c2oc3cccnc3c2C#CCO)cc1	none
